In brackets after ≈: the same amount, converted by molar mass.
Key:
Assay type in all cases: functional
[1] = tested on: Enterococcus faecalis; assay: Compound was tested for its minimal inhibitory constant against Gram-positive microorganism Enterococcus faecalis IID682 (Ef)
Outline: (§1)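 Serial 2-fold agar dilution on Sensitivity Test agar, inoculum approximately 10^6 CFU/mL, incubated 37 °C for 18 h. MIC taken as lowest concentration preventing visible growth. Values are means of duplicate or triplicate experiments.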

[2] = tested on: Staphylococcus aureus; assay: Compound was tested for its minimal inhibitory constant against Gram-positive microorganism Staphylococcus aureus FDA 209P JC-1 (Sa(F)); outline: as §1
[3] = tested on: Pseudomonas aeruginosa; assay: Compound was tested for its minimal inhibitory constant against Gram-negative microorganism Pseudomonas aeruginosa IFO 3445 (Pa(I)); outline: as §1
[4] = tested on: Micrococcus luteus; assay: Compound was tested for its minimal inhibitory constant against Gram-positive microorganism Micrococcus luteus ATCC 9341 (MI); outline: as §1
[5] = tested on: Staphylococcus epidermidis; assay: Compound was tested for its minimal inhibitory constant against Gram-positive microorganism Staphylococcus epidermidis IAM 1296 (Se); outline: as §1
[6] = tested on: Escherichia coli; assay: Compound was tested for its minimal inhibitory constant against Gram-negative microorganism Escherichia coli KC-14 (Ec(K)); outline: as §1
[7] = tested on: Klebsiella pneumoniae; assay: Compound was tested for its minimal inhibitory constant against Gram-negative microorganism Klebsiella pneumoniae B54 (Kp); outline: as §1
[8] = tested on: Escherichia coli; assay: Compound was tested for its minimal inhibitory constant against Gram-negative microorganism Escherichia coli NIHJ JC-2 (Ec(N)); outline: as §1
[9] = tested on: Pseudomonas aeruginosa; assay: Compound was tested for its minimal inhibitory constant against Gram-negative microorganism Pseudomonas aeruginosa E-2 (Pa(E)); outline: as §1
[10] = tested on: Staphylococcus aureus; assay: Compound was tested for its minimal inhibitory constant against Gram-positive microorganism Staphylococcus aureus IID 803 (Sa(I)); outline: as §1
[11] = tested on: Mus musculus; assay: Compound was tested for Therapeutic effects on systemic infections on mice by peroral administration; details: po
Outline: (§2)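 Mouse protection against S. aureus IID 803: groups of five male ddY mice (25–28 g) infected i.p. with 0.5 mL bacterial dilution at 100 or 200 times the 50% lethal dose; compound suspended in 1% aqueous gum arabic, given orally 1 h postinfection. Survival scored after 1 week; ED50 with 95% confidence limits by Weil method.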

[12] = tested on: Staphylococcus aureus; assay: Tested for in vitro for antibacterial activity against 16 clinical isolated of methicillin-resistant Staphylococcus aureus, range of Minimal inhibitory activity value for isolates
Outline: (§3)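 Serial 2-fold agar dilution in Sensitivity Test agar, following the standard method. Clinical MRSA isolates collected in Japan in 1988 and 1989. Inoculum about 10^6 CFU/mL. Plates incubated at 37 °C for 18 h. MIC taken as the lowest concentration that prevented visible growth.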

[13] = tested on: Staphylococcus aureus; assay: Tested for in vitro for antibacterial activity against 16 clinical isolated of methicillin-resistant Staphylococcus aureus; outline: as §3
[14] = tested on: Mus musculus; assay: Compound was tested for oral efficacy on systemic infections on mice by peroral administration; outline: as §2

Row | Structure (SMILES) | MIC [1] [µg/mL] | MIC [2] [µg/mL] | MIC [3] [µg/mL] | MIC [4] [µg/mL] | MIC [5] [µg/mL] | MIC [6] [µg/mL] | MIC [7] [µg/mL] | MIC [8] [µg/mL] | MIC [9] [µg/mL] | MIC [10] [µg/mL] | ED50 [11] [mg/kg] | MIC [12] [µg/mL] | MIC50 [13] [µg/mL] | MIC90 [13] [µg/mL] | ED50 [14] [mg/kg] | MIC [13] [µg/mL]
1 | COC[C@H]1CN(c2c(F)cc3c(=O)c(C(=O)O)c4scc5n4c3c2N(C)C5)CCO1 | 0.2 (≈ 0.461 µM) | 0.025 (≈ 0.0577 µM) | 3.13 (≈ 7.22 µM) | 0.2 (≈ 0.461 µM) | 0.025 (≈ 0.0577 µM) | 0.39 (≈ 0.9 µM) | 0.39 (≈ 0.9 µM) | 0.39 (≈ 0.9 µM) | 3.13 (≈ 7.22 µM) | 0.006 (≈ 0.0138 µM) | 1.25 |  |  |  |  | 
2 | COC[C@@H]1CN(c2c(F)cc3c(=O)c(C(=O)O)c4scc5n4c3c2N(C)C5)CCO1 | 0.2 (≈ 0.461 µM) | 0.025 (≈ 0.0577 µM) | 3.13 (≈ 7.22 µM) | 0.2 (≈ 0.461 µM) | 0.05 (≈ 0.115 µM) | 0.39 (≈ 0.9 µM) | 0.78 (≈ 1.8 µM) | 0.2 (≈ 0.461 µM) | 3.13 (≈ 7.22 µM) | 0.0125 (≈ 0.0288 µM) | 0.82 |  |  |  |  | 
3 | CN1Cc2csc3c(C(=O)O)c(=O)c4cc(F)c(N5CCOC(CO)C5)c1c4n23 (configuration not stated) | 0.1 (≈ 0.238 µM) | 0.0125 (≈ 0.0298 µM) | 1.56 (≈ 3.72 µM) | 0.2 (≈ 0.477 µM) | 0.05 (≈ 0.119 µM) | 0.1 (≈ 0.238 µM) | 0.39 (≈ 0.93 µM) | 0.1 (≈ 0.238 µM) | 1.56 (≈ 3.72 µM) | 0.006 (≈ 0.0143 µM) |  | ≤ 0.006 | 0.39 (≈ 0.93 µM) | 0.78 (≈ 1.86 µM) | 5.1 | 
4 | CC1CN(c2c(F)cc3c(=O)c(C(=O)O)c4scc5n4c3c2N(C)C5)CCO1 (configuration not stated) | 0.05 (≈ 0.124 µM) | 0.0125 (≈ 0.031 µM) | 0.78 (≈ 1.93 µM) | 0.1 (≈ 0.248 µM) | 0.0125 (≈ 0.031 µM) | 0.1 (≈ 0.248 µM) | 0.39 (≈ 0.967 µM) | 0.1 (≈ 0.248 µM) | 0.78 (≈ 1.93 µM) | 0.006 (≈ 0.0149 µM) |  | ≤ 0.006 | 0.1 (≈ 0.248 µM) | 0.2 (≈ 0.496 µM) | 3.5 | 
5 | CNCC1CN(c2c(F)cc3c(=O)c(C(=O)O)c4scc5n4c3c2N(C)C5)CCO1 (configuration not stated) | 0.2 (≈ 0.462 µM) | 0.025 (≈ 0.0578 µM) | 3.13 (≈ 7.24 µM) | 0.78 (≈ 1.8 µM) | 0.1 (≈ 0.231 µM) | 0.2 (≈ 0.462 µM) | 1.56 (≈ 3.61 µM) | 0.2 (≈ 0.462 µM) | 3.13 (≈ 7.24 µM) | 0.05 (≈ 0.116 µM) |  |  |  |  |  | 
6 | CN(C)CC1CN(c2c(F)cc3c(=O)c(C(=O)O)c4scc5n4c3c2N(C)C5)CCO1 (configuration not stated) | 0.1 (≈ 0.224 µM) | 0.025 (≈ 0.056 µM) | 6.25 (≈ 14 µM) | 0.2 (≈ 0.448 µM) | 0.05 (≈ 0.112 µM) | 0.2 (≈ 0.448 µM) | 0.39 (≈ 0.873 µM) | 0.39 (≈ 0.873 µM) | 6.25 (≈ 14 µM) | 0.025 (≈ 0.056 µM) |  |  |  |  | 4.8 | 
7 | CN1Cc2csc3c(C(=O)O)c(=O)c4cc(F)c(N5CCOC(CCl)C5)c1c4n23 (configuration not stated) | 0.05 (≈ 0.114 µM) | 0.0125 (≈ 0.0285 µM) | 1.56 (≈ 3.56 µM) | 0.05 (≈ 0.114 µM) | 0.0125 (≈ 0.0285 µM) | 0.2 (≈ 0.457 µM) | 0.39 (≈ 0.891 µM) | 0.2 (≈ 0.457 µM) | 1.56 (≈ 3.56 µM) | 0.006 (≈ 0.0137 µM) |  | < 0.006 | 0.1 (≈ 0.228 µM) | 0.2 (≈ 0.457 µM) |  | 
8 | CCC1CN(c2c(F)cc3c(=O)c(C(=O)O)c4scc5n4c3c2N(C)C5)CCO1 (configuration not stated) | 0.1 (≈ 0.24 µM) | 0.025 (≈ 0.0599 µM) | 3.13 (≈ 7.5 µM) | 0.2 (≈ 0.479 µM) | 0.05 (≈ 0.12 µM) | 0.39 (≈ 0.934 µM) | 0.39 (≈ 0.934 µM) | 0.39 (≈ 0.934 µM) | 1.56 (≈ 3.74 µM) | 0.025 (≈ 0.0599 µM) |  |  |  |  | > 12 | 
9 | CC1CN(c2c(F)cc3c(=O)c(C(=O)O)c4scc5n4c3c2N(C)C5)CC(C)O1 (configuration not stated) | 0.2 (≈ 0.479 µM) | 0.0125 (≈ 0.0299 µM) | 3.13 (≈ 7.5 µM) | 0.2 (≈ 0.479 µM) | 0.1 (≈ 0.24 µM) | 0.39 (≈ 0.934 µM) | 0.78 (≈ 1.87 µM) | 0.39 (≈ 0.934 µM) | 3.13 (≈ 7.5 µM) | 0.0125 (≈ 0.0299 µM) |  |  |  |  | > 12 | 
10 | COCC1CN(c2c(F)cc3c(=O)c(C(=O)O)c4scc5n4c3c2N(C)C5)CCO1 (configuration not stated) | 0.2 (≈ 0.461 µM) | 0.025 (≈ 0.0577 µM) | 3.13 (≈ 7.22 µM) | 0.2 (≈ 0.461 µM) | 0.05 (≈ 0.115 µM) | 0.39 (≈ 0.9 µM) | 0.78 (≈ 1.8 µM) | 0.2 (≈ 0.461 µM) | 3.13 (≈ 7.22 µM) | 0.0125 (≈ 0.0288 µM) | 1.09 | ≤ 0.006 | 0.39 (≈ 0.9 µM) | 0.78 (≈ 1.8 µM) | 1.7 | 
11 | CN1Cc2csc3c(C(=O)O)c(=O)c4cc(F)c(N5CCOC(CF)C5)c1c4n23 (configuration not stated) | 0.05 (≈ 0.119 µM) | 0.0125 (≈ 0.0297 µM) | 0.78 (≈ 1.85 µM) | 0.1 (≈ 0.237 µM) | 0.025 (≈ 0.0593 µM) | 0.1 (≈ 0.237 µM) | 0.2 (≈ 0.475 µM) | 0.1 (≈ 0.237 µM) | 0.78 (≈ 1.85 µM) | 0.006 (≈ 0.0142 µM) |  |  | 0.2 (≈ 0.475 µM) | 0.2 (≈ 0.475 µM) | 1.9 | ≤ 0.006
12 | CN1Cc2csc3c(C(=O)O)c(=O)c4cc(F)c(N5CCOCC5)c1c4n23 | 0.05 (≈ 0.128 µM) | 0.006 (≈ 0.0154 µM) | 0.39 (≈ 1 µM) | 0.1 (≈ 0.257 µM) | 0.025 (≈ 0.0642 µM) | 0.1 (≈ 0.257 µM) | 0.05 (≈ 0.128 µM) | 0.1 (≈ 0.257 µM) | 0.39 (≈ 1 µM) | 0.006 (≈ 0.0154 µM) |  |  | 0.2 (≈ 0.514 µM) | 0.2 (≈ 0.514 µM) | > 12 | < 0.006
13 | CC1COc2c(N3CCN(C)CC3)c(F)cc3c(=O)c(C(=O)O)cn1c23 (configuration not stated) [OFLOXACIN] | 1.56 (≈ 4.32 µM) |  |  |  |  | 0.1 (≈ 0.277 µM) | 0.1 (≈ 0.277 µM) |  | 1.56 (≈ 4.32 µM) |  | 14.6 |  | 6.25 (≈ 17.3 µM) | 50 (≈ 138 µM) | 11.4 | 
